Results from ChEMBL document CHEMBL4477235, “Evolution of a Novel, Orally Bioavailable Series of PI3Kδ Inhibitors from an Inhaled Lead for the Treatment of Respiratory Disease” (J Med Chem, 2016).
pIC50: −log10 of the molar value. In brackets after ≈: the same amount, converted by molar mass.

Tests used:
[1] = Kinetic solubility in phosphate buffered saline at pH 7.4 after 1 hr by chemiluminescent nitrogen detection method; format: physicochemical; conditions: read-out: Kinetic_solubility
Procedure, shortened: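 The sample was then filtered, and the filtrate was quantified by calibrated flow-injection chemiluminescent nitrogen detection. Standard error was ±30 µM, and the upper limit was 500 µM from the 10 mM stock.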

Homo sapiens [2] = organism: Homo sapiens; assay: Selectivity ratio of IC50 for PI3Kgamma (unknown origin) to IC50 for PI3Kdelta (unknown origin)
Procedure, shortened: (§1)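 Ratio of each isoform's HTRF IC50 to the PI3Kδ HTRF IC50. Enzymes were preincubated 15 min with 4-fold compound dilutions in HEPES pH 7.0, MgCl2, DTT buffer. […] PIP2 was 5 µM for δ and 8 µM for α/β/γ. 60 min reaction, then EDTA quench with GRP-1 PH domain/APC/Eu detection. Four-parameter fit.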

[3] = molecular target: Phosphatidylinositol 4,5-bisphosphate 3-kinase catalytic subunit gamma isoform (Homo sapiens, UniProt P48736); assay: Inhibition of PI3Kgamma (unknown origin) using PIP2 as substrate preincubated for 15 mins followed by substrate addition measured after 60 mins in presence of biotin-labeled PIP3 by HTRF assay
Chain of Phosphatidylinositol 4,5-bisphosphate 3-kinase catalytic subunit gamma isoform (P48736 whole entry, the tested form may be a part, canonical isoform): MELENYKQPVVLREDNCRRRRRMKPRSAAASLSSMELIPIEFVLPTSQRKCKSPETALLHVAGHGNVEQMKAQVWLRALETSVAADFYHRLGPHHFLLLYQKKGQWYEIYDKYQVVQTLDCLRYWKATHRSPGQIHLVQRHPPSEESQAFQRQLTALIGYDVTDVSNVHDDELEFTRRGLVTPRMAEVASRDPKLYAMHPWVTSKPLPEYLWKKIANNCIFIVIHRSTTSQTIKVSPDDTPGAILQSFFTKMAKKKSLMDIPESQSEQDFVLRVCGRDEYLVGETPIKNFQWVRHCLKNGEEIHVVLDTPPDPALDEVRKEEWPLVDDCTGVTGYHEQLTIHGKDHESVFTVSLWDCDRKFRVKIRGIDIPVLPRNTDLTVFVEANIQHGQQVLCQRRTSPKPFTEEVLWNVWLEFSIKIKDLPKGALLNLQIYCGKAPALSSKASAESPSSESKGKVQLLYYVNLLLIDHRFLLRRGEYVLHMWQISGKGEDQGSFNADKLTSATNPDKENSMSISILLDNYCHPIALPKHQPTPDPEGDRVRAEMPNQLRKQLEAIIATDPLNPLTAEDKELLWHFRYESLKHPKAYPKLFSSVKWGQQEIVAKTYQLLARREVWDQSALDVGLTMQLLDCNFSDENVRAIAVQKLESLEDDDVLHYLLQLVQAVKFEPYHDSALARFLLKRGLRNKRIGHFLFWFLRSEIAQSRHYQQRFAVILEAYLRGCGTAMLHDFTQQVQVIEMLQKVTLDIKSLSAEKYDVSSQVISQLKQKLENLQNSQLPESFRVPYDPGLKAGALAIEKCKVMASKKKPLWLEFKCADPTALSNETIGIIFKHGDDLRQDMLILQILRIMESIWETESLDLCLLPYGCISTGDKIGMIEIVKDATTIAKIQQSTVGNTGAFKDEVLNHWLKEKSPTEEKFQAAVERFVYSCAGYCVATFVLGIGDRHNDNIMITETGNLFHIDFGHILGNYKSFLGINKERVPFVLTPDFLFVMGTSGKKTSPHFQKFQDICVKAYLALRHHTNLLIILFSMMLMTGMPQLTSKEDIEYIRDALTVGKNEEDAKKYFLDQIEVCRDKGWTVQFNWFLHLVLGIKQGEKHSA
Procedure, shortened: (§2)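 HTRF kinase assay in 50 mM HEPES pH 7.0, 150 mM NaCl, 10 mM MgCl₂, 1 mM DTT. Enzyme preincubated 15 min with 4-fold serially diluted compound. […] Quenched after 60 min with EDTA plus GRP-1 PH domain/streptavidin-APC/Eu-antiGST detection, then equilibrated 60 min in the dark. Data normalized to no-compound and no-enzyme controls. IC50 from four-parameter fit.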

[4] = molecular target: Phosphatidylinositol 4,5-bisphosphate 3-kinase catalytic subunit beta isoform (Homo sapiens, UniProt P42338); assay: Inhibition of PI3Kbeta (unknown origin) using PIP2 as substrate preincubated for 15 mins followed by substrate addition measured after 60 mins in presence of biotin-labeled PIP3 by HTRF assay; procedure, shortened: as §2
Chain of Phosphatidylinositol 4,5-bisphosphate 3-kinase catalytic subunit beta isoform (P42338 whole entry, canonical isoform): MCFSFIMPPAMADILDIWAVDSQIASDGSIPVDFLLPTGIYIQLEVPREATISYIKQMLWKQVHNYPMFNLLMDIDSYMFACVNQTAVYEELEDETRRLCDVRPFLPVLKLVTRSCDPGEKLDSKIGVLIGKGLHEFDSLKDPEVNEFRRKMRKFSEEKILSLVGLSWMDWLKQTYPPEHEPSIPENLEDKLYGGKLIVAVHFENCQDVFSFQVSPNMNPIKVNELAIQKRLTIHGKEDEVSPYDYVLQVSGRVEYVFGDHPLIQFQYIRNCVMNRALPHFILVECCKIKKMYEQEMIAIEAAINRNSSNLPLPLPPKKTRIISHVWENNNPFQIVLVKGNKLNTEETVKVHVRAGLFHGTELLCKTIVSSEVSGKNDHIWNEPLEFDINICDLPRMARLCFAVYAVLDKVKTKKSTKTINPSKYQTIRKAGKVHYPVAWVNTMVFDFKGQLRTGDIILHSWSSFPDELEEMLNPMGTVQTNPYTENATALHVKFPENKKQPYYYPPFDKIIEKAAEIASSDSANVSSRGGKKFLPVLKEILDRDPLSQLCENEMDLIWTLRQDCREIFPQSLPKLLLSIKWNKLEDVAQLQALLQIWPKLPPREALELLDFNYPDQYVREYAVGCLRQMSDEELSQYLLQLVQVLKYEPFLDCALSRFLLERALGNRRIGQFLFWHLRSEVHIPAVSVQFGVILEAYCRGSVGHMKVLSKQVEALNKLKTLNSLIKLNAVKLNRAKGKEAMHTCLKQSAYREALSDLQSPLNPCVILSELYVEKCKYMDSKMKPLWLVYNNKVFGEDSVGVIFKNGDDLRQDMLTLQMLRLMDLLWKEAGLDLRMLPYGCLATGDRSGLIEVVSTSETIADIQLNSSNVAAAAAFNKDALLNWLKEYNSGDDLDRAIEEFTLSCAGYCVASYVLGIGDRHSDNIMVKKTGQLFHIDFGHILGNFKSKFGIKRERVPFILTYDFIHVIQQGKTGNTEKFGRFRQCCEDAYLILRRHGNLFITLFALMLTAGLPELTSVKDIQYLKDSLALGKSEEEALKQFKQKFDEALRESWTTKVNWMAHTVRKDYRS

[5] = Lipophilicity, log D of compound at pH 7.4 by chromatographic method; format: physicochemical; conditions: buffer
Homo sapiens [6] = organism: Homo sapiens; assay: Selectivity ratio of IC50 for PI3Kbeta (unknown origin) to IC50 for PI3Kdelta (unknown origin); procedure, shortened: as §1
Homo sapiens [7] = organism: Homo sapiens; assay: Selectivity ratio of IC50 for PI3Kalpha (unknown origin) to IC50 for PI3Kdelta (unknown origin); procedure, shortened: as §1
[8] = molecular target: Phosphatidylinositol 4,5-bisphosphate 3-kinase catalytic subunit alpha isoform (Homo sapiens, UniProt P42336); assay: Inhibition of PI3Kalpha (unknown origin) using PIP2 as substrate preincubated for 15 mins followed by substrate addition measured after 60 mins in presence of biotin-labeled PIP3 by HTRF assay; procedure, shortened: as §2
Chain of Phosphatidylinositol 4,5-bisphosphate 3-kinase catalytic subunit alpha isoform (P42336 whole entry, canonical isoform): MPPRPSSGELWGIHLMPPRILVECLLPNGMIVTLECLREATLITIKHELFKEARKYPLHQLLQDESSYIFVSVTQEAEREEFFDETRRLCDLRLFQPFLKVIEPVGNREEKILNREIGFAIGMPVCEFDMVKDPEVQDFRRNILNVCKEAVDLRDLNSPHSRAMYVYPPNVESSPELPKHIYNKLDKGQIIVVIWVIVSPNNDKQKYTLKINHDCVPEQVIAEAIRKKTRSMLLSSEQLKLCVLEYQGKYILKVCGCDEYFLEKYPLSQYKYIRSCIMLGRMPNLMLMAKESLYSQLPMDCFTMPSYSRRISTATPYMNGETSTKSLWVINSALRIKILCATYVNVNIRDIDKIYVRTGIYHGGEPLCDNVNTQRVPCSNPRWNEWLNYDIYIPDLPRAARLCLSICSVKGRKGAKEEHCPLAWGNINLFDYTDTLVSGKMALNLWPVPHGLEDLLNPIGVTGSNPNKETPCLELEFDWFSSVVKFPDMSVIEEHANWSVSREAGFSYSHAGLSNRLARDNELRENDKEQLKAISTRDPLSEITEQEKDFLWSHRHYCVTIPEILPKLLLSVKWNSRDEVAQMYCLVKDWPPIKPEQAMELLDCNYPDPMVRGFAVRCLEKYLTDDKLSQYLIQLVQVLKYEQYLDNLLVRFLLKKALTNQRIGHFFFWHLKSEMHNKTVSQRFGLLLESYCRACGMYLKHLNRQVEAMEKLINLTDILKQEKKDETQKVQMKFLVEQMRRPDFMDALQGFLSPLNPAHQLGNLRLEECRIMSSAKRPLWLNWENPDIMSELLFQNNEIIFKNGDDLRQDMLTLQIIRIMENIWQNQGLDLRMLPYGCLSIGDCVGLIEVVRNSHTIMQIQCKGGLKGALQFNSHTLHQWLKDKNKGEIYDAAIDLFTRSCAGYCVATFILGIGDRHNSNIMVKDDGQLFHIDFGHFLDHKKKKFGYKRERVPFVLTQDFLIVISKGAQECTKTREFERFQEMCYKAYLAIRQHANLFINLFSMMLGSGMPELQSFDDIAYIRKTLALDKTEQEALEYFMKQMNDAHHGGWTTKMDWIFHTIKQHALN

[9] = molecular target: T1, Phosphatidylinositol 4,5-bisphosphate 3-kinase catalytic subunit delta isoform (Homo sapiens, UniProt O00329)
T1 sequence (O00329 whole entry): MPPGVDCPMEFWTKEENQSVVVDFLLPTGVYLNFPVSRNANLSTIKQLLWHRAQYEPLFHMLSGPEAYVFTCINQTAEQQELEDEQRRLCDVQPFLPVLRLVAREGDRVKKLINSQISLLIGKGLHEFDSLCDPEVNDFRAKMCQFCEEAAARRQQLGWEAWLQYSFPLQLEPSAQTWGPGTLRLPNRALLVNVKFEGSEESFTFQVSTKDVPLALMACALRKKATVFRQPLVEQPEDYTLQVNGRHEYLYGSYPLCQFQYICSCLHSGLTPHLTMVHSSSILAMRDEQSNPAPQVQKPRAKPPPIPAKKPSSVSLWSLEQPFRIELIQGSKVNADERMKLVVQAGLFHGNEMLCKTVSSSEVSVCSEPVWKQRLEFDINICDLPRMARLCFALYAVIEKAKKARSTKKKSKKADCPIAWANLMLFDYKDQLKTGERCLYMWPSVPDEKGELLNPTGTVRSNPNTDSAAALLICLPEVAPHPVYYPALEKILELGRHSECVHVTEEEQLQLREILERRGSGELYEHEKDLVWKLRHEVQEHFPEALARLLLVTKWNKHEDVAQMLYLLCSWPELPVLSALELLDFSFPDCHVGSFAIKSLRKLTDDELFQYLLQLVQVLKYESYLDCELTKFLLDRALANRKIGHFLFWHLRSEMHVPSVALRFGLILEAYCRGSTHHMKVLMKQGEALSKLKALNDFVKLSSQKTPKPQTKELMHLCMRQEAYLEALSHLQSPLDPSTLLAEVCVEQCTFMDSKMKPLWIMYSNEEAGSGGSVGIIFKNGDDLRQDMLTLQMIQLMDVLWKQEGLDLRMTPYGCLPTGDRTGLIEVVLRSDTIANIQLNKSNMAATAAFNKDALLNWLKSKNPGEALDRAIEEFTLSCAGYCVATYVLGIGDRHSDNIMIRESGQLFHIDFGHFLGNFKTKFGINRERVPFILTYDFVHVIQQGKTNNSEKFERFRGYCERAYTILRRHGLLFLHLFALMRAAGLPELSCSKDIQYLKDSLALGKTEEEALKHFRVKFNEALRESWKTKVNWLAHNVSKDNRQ

[10] = molecular target: T1, Phosphatidylinositol 4,5-bisphosphate 3-kinase catalytic subunit delta isoform; remark: listed apart in the source
[11] = Volume of distribution at steady state in Sprague-Dawley rat at 3 mg/kg, po or 1 mg/kg, iv measured up to 7 hrs by LC-MS/MS analysis; format: ADME, organism-based; conditions: in vivo, read-out: Vdss
Procedure, shortened: (§3)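 Male Sprague Dawley rats, n = 2 per route, were dosed discretely at 3 mg/kg orally or 1 mg/kg intravenously. The dosing solution was DMSO/PEG200/water (5:45:50 v/v/v). Serial tail-vein blood samples were taken over 0–7 h, and parent compound was quantified by LC–MS/MS. Parameters were estimated by noncompartmental analysis.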

[12] = Clearance in human liver microsomes at 0.5 uM measured up to 30 mins by LC-MS/MS analysis; format: ADME, Microsome; conditions: 0.5 h
[13] = Oral bioavailability in Sprague-Dawley rat at 3 mg/kg measured up to 7 hrs by LC-MS/MS analysis; format: ADME, organism-based; conditions: in vivo; for F: 7 h; procedure, shortened: as §3
[14] = Half life in Sprague-Dawley rat at 1 mg/kg, iv by LC-MS/MS analysis; format: ADME, organism-based; conditions: in vivo
Procedure, shortened: (§4)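 Male Sprague Dawley rats (n = 2/route), intravenous dose as a solution in DMSO/PEG200/water (5:45:50 v/v/v) at 2 mL/kg. Serial tail-vein blood sampling over 0–7 h. LC–MS/MS quantification of parent. Noncompartmental analysis.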

Albumin = Albumin (Homo sapiens, UniProt P02768); assay: Binding affinity to human serum albumin by HPLC analysis; format: ADME; conditions: read-out: PB (converted)
Chain of Albumin (P02768 whole entry): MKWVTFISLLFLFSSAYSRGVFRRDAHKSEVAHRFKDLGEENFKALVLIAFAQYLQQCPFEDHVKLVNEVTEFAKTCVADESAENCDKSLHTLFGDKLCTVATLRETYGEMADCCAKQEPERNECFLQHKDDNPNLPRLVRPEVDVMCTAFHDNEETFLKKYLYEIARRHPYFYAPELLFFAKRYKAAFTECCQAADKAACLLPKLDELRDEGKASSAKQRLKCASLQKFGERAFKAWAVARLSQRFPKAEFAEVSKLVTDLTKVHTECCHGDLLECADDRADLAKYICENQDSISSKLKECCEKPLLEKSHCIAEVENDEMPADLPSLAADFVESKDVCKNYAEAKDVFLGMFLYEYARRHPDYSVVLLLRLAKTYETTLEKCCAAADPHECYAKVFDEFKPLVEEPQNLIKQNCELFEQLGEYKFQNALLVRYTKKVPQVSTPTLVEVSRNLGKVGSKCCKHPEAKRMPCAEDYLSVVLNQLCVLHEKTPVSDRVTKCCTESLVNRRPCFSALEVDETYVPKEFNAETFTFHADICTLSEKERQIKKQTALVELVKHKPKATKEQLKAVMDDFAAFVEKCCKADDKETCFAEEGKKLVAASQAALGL

[15] = Clearance in mouse liver microsomes at 0.5 uM measured up to 30 mins by LC-MS/MS analysis; format: ADME, Microsome; conditions: 0.5 h
[16] = molecular target: Phosphatidylinositol 4,5-bisphosphate 3-kinase catalytic subunit delta isoform (Homo sapiens) (UniProt O00329); assay: Ratio of IC50 for PI3Kdelta in human PBMC to IC50 for PI3Kdelta (unknown origin)
[17] = AUC(infinity) in Sprague-Dawley rat at 3 mg/kg, po measured up to 7 hrs by LC-MS/MS analysis; format: ADME, organism-based; design: dose 3 mg/kg, time infinity, route oral; conditions: in vivo
Procedure, shortened: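 Male Sprague Dawley rats (n = 2/route), oral dose in DMSO/PEG200/water (5:45:50 v/v/v) at 6 mL/kg. Serial tail-vein bleeds over 0–7 h. Parent compound quantified by LC–MS/MS. Parameters from noncompartmental analysis.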

[18] = Clearance in rat liver microsomes at 0.5 uM measured up to 30 mins by LC-MS/MS analysis; format: ADME, Microsome; conditions: 0.5 h
Procedure, shortened: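 Rat liver microsomes (0.5 mg protein/mL) prewarmed 10 min at 37 °C, started with NADPH regeneration system. Final compound 0.5 μM. Sampled at 0, 3, 6, 12 and 30 min into acetonitrile with internal standard. Peak area ratios by LC–MS/MS fitted to log-linear decline. Clearance scaled by protein concentration, incubation volume and 52.5 mg microsomal protein/g liver.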

[19] = Cmax in Sprague-Dawley rat at 3 mg/kg, po measured up to 7 hrs by LC-MS/MS analysis; format: ADME, organism-based; design: dose 3 mg/kg, route oral; conditions: in vivo
[20] = Clearance in Sprague-Dawley rat at 1 mg/kg, iv measured up to 7 hrs by LC-MS/MS analysis; format: ADME, organism-based; conditions: in vivo; procedure, shortened: as §4
[21] = AUC (0 to t) in Sprague-Dawley rat at 3 mg/kg, po measured up to 7 hrs by LC-MS/MS analysis; format: ADME, organism-based; design: dose 3 mg/kg, time < 7 hr, route oral; conditions: in vivo
Procedure, shortened: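 Male Sprague Dawley rats were given a single oral dose of 3 mg/kg in DMSO/PEG200/water (5:45:50 v/v/v) at 6 mL/kg, with n = 2 per route. Blood was sampled serially from the tail vein over 0–7 h. Parent compound was quantified by LC–MS/MS, and parameters were derived by noncompartmental analysis.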

Row | Compound | solubility kinetic at 1 h [1] | Ratio IC50 (Homo sapiens [2]) | chromatographic logD [5] | Ratio IC50 (Homo sapiens [6]) | Ratio IC50 (Homo sapiens [7]) | pIC50 [9] | Vd [11] | CLH [12] | half-life [14] | fraction unbound (Albumin) | CLH [15] | CLH [18] | other results
1 | COc1ncc(-c2ccc3c(c2)COC3)cc1NS(C)(=O)=O | 92 µg/mL (≈ 287 µM) | 4 | 3.5 | 2.5 | 5 | 6.10 | – | – | – | – | – | – | pIC50 [3]: 5.50; pIC50 [4]: 5.70; pIC50 [8]: 5.40
2 | COc1ncc(-c2cc(-c3ncc(CN4C[C@@H](C)O[C@@H](C)C4)o3)c3cn[nH]c3c2)cc1NS(C)(=O)=O | 182 µg/mL (≈ 355 µM) | – | 3.3 | – | – | – | 3.5 L/kg | 3.2 mL/min/g | 2.6 h | 0.1 | 5.9 mL/min/g | 1.9 mL/min/g | bioavailability ([13]; Sprague-Dawley): < 2%; Cmax [19]: < 2 ng/mL; AUC(0-inf) ([17]; Sprague-Dawley): < 24 ng·h/mL; clearance [20]: 50 mL/min/kg
3 | COc1ncc(-c2ccc3cn[nH]c3c2)cc1NS(C)(=O)=O | 31 µg/mL (≈ 97.4 µM) | – | 2.6 | – | – | – | – | – | – | – | – | – | pIC50 [3]: 5.60; pIC50 [4]: 5.10; pIC50 [8]: 5.10
4 | COc1ncc(-c2cc(NC(=O)c3csc(C)n3)c3cn[nH]c3c2)cc1NS(C)(=O)=O | – | 16 | – | 63 | 63 | – | – | – | – | – | – | – | –

More lines, main results first:

Row | solubility kinetic at 1 h [1] | Ratio IC50 (Homo sapiens [2]) | chromatographic logD [5] | Ratio IC50 (Homo sapiens [6]) | Ratio IC50 (Homo sapiens [7]) | pIC50 [9] | Vd [11] | CLH [12] | half-life [14] | fraction unbound (Albumin) | CLH [15] | CLH [18] | Compound | other results
5 | – | 13 | – | 13 | 4 | 6.40 | – | – | – | – | – | – | COc1ncc(-c2cc3c(c(NC(C)=O)c2)COC3)cc1NS(C)(=O)=O | –
6 | 195 µg/mL (≈ 485 µM) | 5 | – | 13 | 5 | 7.70 | 0.5 L/kg | < 0.5 mL/min/g | 0.9 h | 0.1 | 1 mL/min/g | < 0.5 mL/min/g | COc1ncc(-c2cc3c(c(-c4nnc(C)o4)c2)COC3)cc1NS(C)(=O)=O | pIC50 [10]: 6.70; F [13]: 56%; Ratio IC50 [16]: > 10; AUC ([17]; 7 h): 1370 ng·h/mL
7 | – | 6 | – | 20 | 10 | 7.20 | – | – | – | – | – | – | COc1ncc(-c2cc3c(c(-c4ccccn4)c2)COC3)cc1NS(C)(=O)=O | –
8 | 50 µg/mL (≈ 110 µM) | 25 | – | 126 | 50 | 8.30 | 1.6 L/kg | < 0.5 mL/min/g | 3.4 h | 0.07 | 1.4 mL/min/g | 1.2 mL/min/g | COc1ncc(-c2cc3c(c(NC(=O)c4cccc(C)n4)c2)COC3)cc1NS(C)(=O)=O | pIC50 [10]: 6.70; F [13]: 1.5%; Ratio IC50 [16]: > 10; AUCt [21]: 42 ng·h/mL
9 | – | 25 | – | 63 | 50 | 8.10 | – | – | – | – | – | – | COc1ncc(-c2cc3c(c(NC(=O)c4csc(C)n4)c2)COC3)cc1NS(C)(=O)=O | –
